According to publication PMC8114561 (Small (Weinheim an der Bergstrasse, Germany), 2019):
Several values for one entry are separate records, joined by “and”; a condition that tells them apart may be missing. Equal entries are not always repeated.

Tests used:
[1] = Intravenous pharmacokinetics in healthy BALB/c mice
[2] = cited from earlier work
[3] = system: advanced soft tissue sarcomas; settings: cited from earlier work
MIA PaCa-2 tumors = experiment: Tumor regression, MIA PaCa-2 pancreatic xenograft; assay type: in vivo, nude BALB/c mice; settings: 20 mg Dox equiv. kg^−1 BW
C26 tumors = experiment: Tumor regression, syngeneic C26 colon carcinoma; assay type: in vivo, BALB/c mice; settings: single i.v. dose
STS = settings: ref NCT01514188; cited from earlier work
MIA PaCa-2 cells = experiment: In vitro cytotoxicity; assay type: cell-based, human; settings: 72 h incubation, MTS, Dox equiv. concentration, n = 3 (Figure 2F)
How it was run: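 MIA PaCa-2 cells grown in DMEM with 10% FBS and 2.5% horse serum, seeded at 5000 cells/well and left overnight. Exposed for 72 h, in triplicate, to 3-fold serial dilutions in medium, with cell-free wells for background correction. MTS added for 3 h at 37 °C, then A490 read. Viability relative to buffer-treated cells; IC50 as Dox equiv. by logistic nonlinear regression.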

[4] = mouse, iv
[5] = system: C26 murine colon carcinoma cells; experiment: In vitro cytotoxicity; assay type: cell-based

COc1cccc2c1C(=O)c1c(O)c3c(c(O)c1C2=O)C[C@@](O)(/C(CO)=N/NC(=O)CCCCCN1C(=O)C=CC1=O)C[C@@H]3O[C@H]1C[C@H](N)[C@H](O)[C@H](C)O1 [AlDox, Aldoxorubicin]
Plasma concentration 15 min after i.v. injection, fold lower than ABD–Dox ([1]; i.v. 5 mg Dox equiv. per kg BW, 15 min): approximately 2 fold | Area under curve ([1]; i.v. 5 mg Dox equiv. per kg BW, plasma, two-compartment model, mean ± SD): 801.2 ± 23.7 × 10^−6 M h | Concentration at which an acidic pH is required for solubility ([2]; aqueous solutions): ≥ 0.5 mg Dox equiv. mL^−1 | Solubility at physiological pH ([2]; requires an acidic pH for solubility in aqueous solutions): poor solubility | Cardiotoxicity [3]: minimal cardiotoxicity | Progression-free survival compared to the standard of care regimen [3]: superior progression-free survival | Tumor recurrence in tumor-eradicated mice by day 50 (MIA PaCa-2 tumors): tumors recurred in all of the tumor-eradicated mice | Mice with complete tumor disappearance by day 15 (MIA PaCa-2 tumors; single i.v. dose): 50% | Mice that did not survive over the 100-day course of study (C26 tumors; 20 mg Dox equiv. kg^−1 BW): 89% | Tumor response at 20 mg Dox equiv. kg^−1 BW (C26 tumors; without recurrence of the primary tumor in any mice, 100 days): complete eradication of C26 tumors | Cardiotoxicity in the AlDox arm (STS): no evidence of cardiotoxicity | Overall survival, AlDox versus free Dox arms (STS): not considerably different | PFS in the AlDox arm (STS): superior PFS

COc1cccc2c1C(=O)c1c(O)c3c(c(O)c1C2=O)C[C@@](O)(C(=O)CO)C[C@@H]3O[C@H]1C[C@H](N)[C@H](O)[C@H](C)O1 [free Dox, doxorubicin]
IC50 (MIA PaCa-2 cells): 40 nM | Concentration in blood 15 min after i.v. injection, of the initial concentration ([1]; i.v. 5 mg per kg BW, 15 min): less than 2% | In vivo elimination half-life [4]: on the order of minutes | IC50 ([5]; 72 h, in the absence of MSA and ABD, n = 3 (Figure 2H)): 230 nM | IC50 ([5]; 72 h, in the presence of ABD (0.5 × 10^−3 M in medium), n = 3 (Figure 2H)): 160 nM | IC50 ([5]; 72 h, in the presence of MSA (equimolar), n = 3 (Figure 2H)): 220 nM | IC50 ([5]; 72 h incubation, MTS, Dox equiv. concentration, n = 3 (Figure 2F)): 510 nM and 500 nM | Change of cytotoxicity in the presence of either MSA or ABD ([5]; C26 cells, 72 h): No difference was observed
